Platelet DG rel: platelet dense granule release activity; 300,000 tested, 0.22% active; human platelet-rich plasma, SFLLRN dense granule ATP release, luminescence; AID 1663; inhibition, %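 (compounds screened at 7.5 µM in platelet-rich plasma)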;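 active means mean replicate score, as percent of positive control, at or above 50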
SENP1 inh: blocks the human SENP1 SUMO protease catalytic domain; Q9P0U3; recombinant SENP1 catalytic domain, CyPet-SUMO1-YPet FRET cleavage; inhibition, % at 10 µM; 360,000 tested, 0.21% active; AID 624204;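 active means inhibition at least 30% at 10 µM, raw YFP signal under a set limit, fluorescence ratio 0.5 to 1.5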;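 further: 0% = enzyme with DMSO and 100% = no enzyme wells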
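Test system: human SENP1 catalytic domain; medium: Tris pH 8 buffer plus EDTA, NaCl, BME, BSA, NP40, catalase; incubation: 50 min reaction at room temperature; technique: FRET, CFP and YFP emission; controls: no-enzyme low control and enzyme-plus-DMSO high control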
Myeloid diff MLP: promotes myeloid progenitor differentiation; ER-HoxA9 myeloid progenitors, lysozyme-GFP differentiation, flow cytometry; calls only at 10 µM; 360,000 tested, 1% active;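 active means normalized GFP-positive differentiation at or above the plate's own cutoff, the solvent-only control mean plus 3 SD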;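 further: cells exposed to compound for four days before flow analysis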
VLA-4 inh: inhibition in a human VLA-4 binding assay; P13612; VLA-4 expressing cells, ligand binding flow cytometry; inhibition, % (about 7 µM as worked out from the volumes in the protocol); 330,000 tested, 0.2% active; in the data active means inhibition above about 50%
Myeloid diff: promotes myeloid progenitor differentiation; shares compounds with Myeloid diff MLP; ER-HoxA9 myeloid progenitors, GFP/Mac1 double-positive flow; AID 651706; 2,300 tested, 2% active; calls only;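 active means share of green or green-and-red cells above 9 and 9% in run 1 or 4 and 3% in run 2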
GFP autofluor: counter-screen for myeloid differentiation promoters: compound fluorescence | shares compounds with Myeloid diff MLP | ER-HoxA9 myeloid progenitors, no estrogen, GFP autofluorescence flow cytometry; vehicle wells 0%, positive control 100% | fluorescence response, % (concentration not given with the values) | 2,300 tested, 7.4% active | AID 651707;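 active means over 5% cells positive for green fluorescent reporter, or over 2% positive for both it and APC stain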;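 further: range taken on the double positive population between DMSO and positive control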
The depositor's hits bear a star. This is a sample that favours compounds with a hit; in the whole collection about 1.5% have one here.

For CCC(C(=O)NC1CC(C)(C)NC(C)(C)C1)c1ccccc1 (stereo not given) the results were Platelet DG rel -0.6, SENP1 inh 0.8, Myeloid diff MLP inactive and VLA-4 inh 2.5.
For CC1(C)C2CCC1(C)C(SC(=N)N)C2 (stereo not given) the results were SENP1 inh 1.0, Myeloid diff MLP inactive, Myeloid diff inactive and GFP autofluor 0.0.
Screening Cc1cccc(NCCNc2cccc(C)c2)c1 returned Platelet DG rel 2.6, SENP1 inh -0.8, Myeloid diff MLP inactive and VLA-4 inh 10.9.
`CCCNS(=O)(=O)c1cccc(C(=O)NC2CCCc3ccccc32)c1` (stereo not given) gave Platelet DG rel 0.4, SENP1 inh 0.7, Myeloid diff MLP inactive, VLA-4 inh 2.8, Myeloid diff inactive and GFP autofluor 0.3.
Screening O=C(Nc1nc(-c2ccc(F)c(F)c2)cs1)Nc1ccc(F)cc1F returned Platelet DG rel 14.3, SENP1 inh 2.9, Myeloid diff MLP inactive and VLA-4 inh -7.8.
For CCCC1=[N+](CC)CCn2c(C)ccc21 the results were Platelet DG rel -2.3, SENP1 inh 0.6, Myeloid diff MLP inactive and VLA-4 inh 12.0.
Screening O=C(Nc1cccc(C(=O)N2CCCCC2)c1)C1CCCC1 returned SENP1 inh 3.2 and Myeloid diff MLP inactive.
CCOc1ccccc1CN(Cc1ccco1)S(=O)(=O)c1ccc(-n2cnnn2)c(OC)c1 was read as Platelet DG rel 8.9, SENP1 inh 0.7, Myeloid diff MLP active, Myeloid diff inactive and GFP autofluor 0.0.
`COc1ccc(C(=O)C[n+]2ccc(N(C)C)cc2)cc1` gave Platelet DG rel -20.8, SENP1 inh -0.4, Myeloid diff MLP inactive, VLA-4 inh 13.7, Myeloid diff inactive and GFP autofluor 0.4.
Screening c1ccc(COc2ncnc3c2ncn3CCCN2CCN(c3ccccn3)CC2)cc1 returned SENP1 inh -0.4 and Myeloid diff MLP inactive.
COc1ccccc1NS(=O)(=O)c1ccc(-c2cnc(C3CC3)o2)cc1 was read as Platelet DG rel 1.5, SENP1 inh 0.9, Myeloid diff MLP inconclusive and VLA-4 inh 9.6.
`OCCN(Cc1ccccc1)Cc1ccc(F)c(F)c1` gave Platelet DG rel 4.4, SENP1 inh -0.1, Myeloid diff MLP inactive, VLA-4 inh 24.2, Myeloid diff inactive and GFP autofluor 0.0.
Screening CCC(C)NS(=O)(=O)c1ccc(N)cc1 (stereo not given) returned Platelet DG rel -0.4, SENP1 inh 0.6, Myeloid diff MLP inactive and VLA-4 inh 7.4.
For N#C/C(=N\Nc1ccc(S(=O)(=O)N2CCc3ccccc32)cc1)C(N)=S the results were Platelet DG rel -1.4, SENP1 inh 4.2, Myeloid diff MLP active, VLA-4 inh 5.2, Myeloid diff inactive and GFP autofluor 0.0.
Screening COc1ccc(S(=O)(=O)N2CCN(CC3CC=CCC3)CC2)cc1 (stereo not given) returned Platelet DG rel 0.3, SENP1 inh 1.6, Myeloid diff MLP inactive and VLA-4 inh 19.3.
Screening Cc1ccc(-c2cc(C(=O)NN=C3CCCC3)c3ccccc3n2)cc1 returned Platelet DG rel 5.5, SENP1 inh 3.0, Myeloid diff MLP inactive, VLA-4 inh 0.2, Myeloid diff inactive and GFP autofluor 0.0.
COc1ccc(/C=C2\C(=O)N(Cc3ccc(F)cc3)CC(=O)N2Cc2ccccc2)cc1 was read as Platelet DG rel -4.4, SENP1 inh 2.2, Myeloid diff MLP inactive and VLA-4 inh -2.1.
For FC(F)(F)c1cccc(NC(=S)N(CCCN2CCCC2)Cc2cccn2Cc2ccc(Cl)cc2)c1 the results were Platelet DG rel -8.8, SENP1 inh -2.3, Myeloid diff MLP active, VLA-4 inh 17.1, Myeloid diff inactive and GFP autofluor 41.2*.
For O=C(CCc1nc2ccccc2c(=O)[nH]1)N1CCCc2ccccc21 the results were Platelet DG rel -7.0, SENP1 inh -47.6, Myeloid diff MLP active, VLA-4 inh 5.2, Myeloid diff inactive and GFP autofluor 1.6.
`O=[N+]([O-])c1ccc(Nc2ccccc2O)c2nonc12` gave Platelet DG rel -3.8, SENP1 inh 19.0, Myeloid diff MLP active, VLA-4 inh -12.8, Myeloid diff inactive and GFP autofluor 2.3.
